# Bioassay records deposited in PubChem BioAssay by Broad Institute.
# Sampled rows, rich in hits. Any-hit rate of the full collection: about 2.9%.
# Cneo AK release = causes C. neoformans cell lysis. lysis activity, % at 15 µM. adenylate kinase release luminescence, 4 h; normalised: neutral wells 0, clomiphene wells 100. 360,000 compounds, 0.2% hits;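 active means mean lysis activity across replicates of at least 80%, whatever share of replicates individually reach that level; inactive means mean lysis activity below 80%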
#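 Assay system: log-phase C. neoformans yeast / Quantity: yeast cell density of 5 × 10^6 cells/mL / Medium: fresh YPD growth medium / Compound: single dose / Timing: static 4 h at 37 °C with compound, 1 h detection / Measured by: adenylate kinase release luminescence / Read-out: lysis from increased AK signal / Benchmarks: Clomiphene as positive lysis control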
# FGF22 binding = shifts melting point of recombinant human FGF22 | AID 651658 | activity (Tm shift, normalised), % at 9.99 µM | recombinant FGF22 thermal shift, SYPRO orange fluorescence; percent of sucrose octasulfate shift, DMSO zero | 340,000 compounds, 1.5% hits;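 active means mean Tm shift, scaled 0 neutral to 100 positive control, at about 1.3% or above, every replicate too, limit read from the data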
# Target sequence (Q9HCT0 whole entry, looked up): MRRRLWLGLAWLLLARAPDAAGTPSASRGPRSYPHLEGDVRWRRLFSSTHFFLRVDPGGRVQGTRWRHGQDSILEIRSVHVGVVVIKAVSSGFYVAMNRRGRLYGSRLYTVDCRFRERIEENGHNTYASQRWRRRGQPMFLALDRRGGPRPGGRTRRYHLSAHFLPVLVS
# PGC1a acetyl inh = PGC1a acetylation modulation, inhibitor mode; U2OS PGC1a acetylation, AlphaScreen anti-acetyl-lysine; with virally co-expressed GCN5 acetyltransferase; inhibition, % at 15.6 µM; 350,000 compounds, 0.17% hits;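 active means every replicate shows inhibition of at least 40%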;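 further: 0% = neutral control wells and 100% = positive control wells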
# Vif inh = blocks HIV Vif function; HEK293T cells, Vif self-association by quenched fluorescence, imaging, 24 h; inhibition, % at 7.49 µM; 340,000 compounds, 0.35% hits; in the data active means inhibition above about 50%, passing the limit was not always enough
# PglD DTNB = inhibitors of Campylobacter jejuni PglD acetyltransferase; 360,000 compounds, 0.098% hits; inhibition, % at 12.5 µM; AID 602405; purified PglD enzyme, DTNB colorimetric CoA detection; in the data active means inhibition above about 16%, passing the limit was not always enough
# rRNA inh HTS = inhibits bacterial ribosomal RNA function over humanized ribosomes | GFP signal change (wild-type ribosome), % (test concentration not listed) | 350,000 compounds, 1.6% hits | E. coli WT GFP vs humanized-ribosome RFP mutants, fluorescence, 24 h; hits give low values; DMSO median 0, no signal -100;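 active means significant combined selectivity score with lowered wild-type GFP, culture density cut under 30%, mutant RFP and density less affected; inactive means any of these conditions unmet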
# Numbers without * were called inactive; ? = inconclusive; . = not tested or not shown.
SMILES,Cneo AK release,FGF22 binding,PGC1a acetyl inh,Vif inh,PglD DTNB,rRNA inh HTS
CC(CN1CCOCC1)(NS(=O)(=O)c1ccccc1)c1ccccc1 (configuration not stated),1,0,-5,-3,3,-8
O=C(NN(c1ccccc1)c1ccccc1)c1ccc([N+](=O)[O-])o1,0,42,.,8,-1,-29*
CC(C)NC(=O)N(Cc1ccc(Cl)cc1)Cc1cccs1,.,0,-4,1,.,-24*
CC1=NN(C(N)=S)C(=O)C1N=Nc1c(C)cc(C)cc1C (configuration not stated),1,.,12,33,-3,.
Cn1cccc1Cc1nnc(SCC(=O)N2CCCC2)n1CCc1ccccc1,5,43*,.,-1,2,6
O=C(C[C@H]1C[C@@H]2c3cc(NC(=O)C4CCC4)ccc3O[C@@H]2[C@@H](CO)O1)NCCc1ccccc1,2,0,-6,.,-1,1
Cc1nnc(NC(=O)CSc2nc3[nH]ncc3c(=O)[nH]2)s1,2,0,-5,2,0,11
O=C1C(=O)N(CC(=O)N2CCCC2)c2ccccc21,.,43*,.,-4,.,14
Cc1ccc(S(=O)(=O)N(C)C[C@@H]2Oc3ccc(NS(=O)(=O)c4cccs4)cc3C(=O)N([C@H](C)CO)C[C@H]2C)cc1,-3,0,15,.,-1,-3
COc1ccc(/C=N/NC(=O)c2cccc(NC(C)=O)c2)c(OC)c1,.,43*,11,2,.,10
COc1ccc(C(=O)Nc2ccc(C(=O)NCCc3ccccc3)cc2)cc1,.,44*,.,-17,.,23
Cc1ccc(Cc2cnc(NC(=O)/C(C#N)=C/c3ccc(-c4ccc([N+](=O)[O-])cc4)o3)s2)cc1,0,.,-12,89*,0,9
O=C(NCCc1cccs1)c1ccc(CS(=O)Cc2cccc(Cl)c2)o1 (configuration not stated),.,43*,.,-6,.,.
COc1ccc(CN(C)C[C@@H]2OCCCC[C@H](C)Oc3ccc(NC(=O)NC4CCCCC4)cc3C(=O)N([C@H](C)CO)C[C@@H]2C)cc1,-2,0,-4,.,0,-4
Cc1ccc(NC(=O)c2nc[nH]c2C(=O)N(C)CCO)cc1,-2,0,.,-1,-4,18
COc1ccc2c3c(n(C)c2c1)[C@H](CO)N(S(C)(=O)=O)CC31CCN(C(=O)CN(C)C)CC1,.,.,-5,.,.,1
O=C(N[C@H]1CC[C@@H](CCNC(=O)C2CCC2)O[C@H]1CO)c1ccncc1,-2,0,8,.,3,-1
C[C@@H]1CN([C@@H](C)CO)C(=O)c2cc(NS(=O)(=O)c3ccc(Cl)cc3)ccc2O[C@@H]1CN(C)S(C)(=O)=O,.,.,-1,.,.,1
COC(=O)c1cc(NC(=O)c2cc3ccccc3o2)cc(C(=O)OC)c1,3,0,8,-8,5,-23*
CN(C)CC(C(=O)c1ccccc1)c1ccccc1 (configuration not stated),.,.,139*,-7,.,.
CCC(=O)Nc1ccc2c(c1)C(=O)N(C)C[C@H](OC)[C@@H](C)CN(C(=O)CC1CC1)[C@@H](C)CO2,0,0,-5,.,1,0
CC(=O)c1ccc(OC(=O)C(CCS(C)(=O)=O)N2C(=O)c3ccccc3C2=O)cc1 (configuration not stated),0,.,-3,81*,-2,.
COc1ccc(C(=O)NNC(=S)NC(=O)c2ccco2)cc1,.,.,18,?,.,.
C=CCN(C(=O)c1csnn1)C(C(=O)NC1CCCCC1)c1ccc(C)cc1 (configuration not stated),1,0,-7,11,-1,1
COc1ccc(/C=C2/CCc3ccccc3C2=O)cc1OC,-13,.,7,-11,-7,.
SMILES,Cneo AK release,FGF22 binding,PGC1a acetyl inh,Vif inh,PglD DTNB,rRNA inh HTS
NC(=O)C1CCN(C(=O)c2ccc3c(=O)n(Cc4ccco4)c(SCC(=O)c4ccccc4)nc3c2)CC1,-1,44*,.,-6,-2,2
Cn1nc(-c2ccccc2)c(CN2CCN(c3ncccn3)CC2)c1Cl,.,0,.,3,.,-34*
COc1ccc(S(=O)(=O)Nc2ccc3c(c2)C(=O)N([C@H](C)CO)C[C@H](C)[C@H](CN(C)CC2CC2)OCCCC[C@@H](C)O3)cc1,1,0,1,.,-1,1
CN(Cc1cc(Cl)cc(Cl)c1)CC(C(=O)c1ccccc1)c1ccccc1 (configuration not stated),.,0,17,-8,.,2
COCCNC(=O)/C(C#N)=C/c1ccc2c(c1)OCO2,.,44*,5,0,.,11
O=C(COC(=O)Cc1ccc(F)cc1)NCCc1ccccc1,.,0,.,-4,.,4
Cc1ccc(NC(=O)CN2C(=O)S/C(=C\c3ccccn3)C2=O)cc1C,0,0,.,-8,-6,12
COc1ccc(N/C(=N/c2nc(C)cc(C)n2)NC(=O)c2ccccc2)cc1,.,0,.,-4,.,-20*
O=C(CSc1ccccc1)N/N=C/c1ccccc1O,.,1,-9,-3,.,-19*
C[C@@H]1CCCCO[C@@H](CN(C)C(=O)Nc2ccccc2)[C@H](C)CN([C@H](C)CO)C(=O)c2cc(NS(=O)(=O)c3ccc(Cl)cc3)ccc2O1,0,3.6*,-20,.,2,3
O=C(COc1ccc(S(=O)(=O)N2CCOCC2)cc1)NC1CC1,1,0,.,52*,-9,4
C/C(=N/OC(=O)C1CC1c1ccccc1)c1ccccc1 (configuration not stated),.,0,.,2,.,-21*
CN(Cc1ccno1)Cc1cn(C)nc1-c1ccc(Oc2ccccc2)cc1,.,0,1,-1,.,-34*
COc1ccc(Cc2nc3c([nH]2)c(=O)n(C)c(=O)n3C)cc1OC,0,43*,-10,-7,8,9
CCOC(=O)c1ccccc1OCc1cc(/C=N/n2cnnc2)ccc1OC,0,.,-2,94*,2,.
Cc1ccc(NC(=O)c2cnccn2)cc1S(=O)(=O)N1CCCCCC1,.,43*,.,-2,.,1
C/C=C/c1ccc([C@@H]2[C@H](CO)N(CC3CC3)C23CN(S(=O)(=O)CC)C3)cc1,.,.,.,.,.,-2
S=C(NCCc1ccccn1)Nc1cc(Cl)cc(Cl)c1,.,0,0,0,.,-32*
COc1ccc(C(=O)NC(=S)Nc2cc3oc4ccccc4c3cc2OC)cc1,.,44*,.,-1,.,11
